# Experimental data from the RNAGym collection of RNA variant scans (doi:10.1126/science.aae0568).
# Variants at the floor of the assay were thinned out.
# B1: tRNA (parent)
# chain: GUUCCGUUGGCGUAAUGGUAACGCGUCUCCCUCCUAAGGAGAAGACUGCGGGUUCGAGUCCCGUACGGAACG
# Variants of: B1
# Experiment: yeast fitness relative to wild type (ratio to wild type); higher = fitter; tRNA-Arg(CCU), competitive growth, 37 C, YPD
# Procedure, shortened: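 Genotype frequency changes were the basis for Darwinian fitness relative to wild type. The frequencies came from 100-nucleotide paired-end sequencing of gene amplicons from the start population and each end population of pooled yeast strains with tRNA-Arg(CCU) gene variants at the native locus. Competition ran in YPD at 37°C for 24 hours in six replicates, genotypes needed ≥ 100 starting reads, and estimates < 0.5 were set to 0.5.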
row,Variant,yeast fitness
1,U3C G10A U13C G58C,≤ 0.5
2,U3G A14G G39C,≤ 0.5
3,U3C U19A G68A,0.698
4,U3C C46U A69U,0.789
5,U3C G12A C49U,0.569
6,U3C U19A A69U,0.865
7,U3C G12A C29G C34U A36C G56C,≤ 0.5
8,U3C G25C C62U G68A,0.796
9,U3C C30G,0.677
10,U3C G9C C46U,0.567
11,U3G A15G G23A,≤ 0.5
12,U3C U8C C11A U32G C61A C62A,≤ 0.5
13,U3C G9C C11U C30G A43C C55U,≤ 0.5
14,U3C U16A C34A U53C C60U,≤ 0.5
15,U3C G10A,0.718
16,U3C U19A G50C C62G C66U,0.575
17,U3C G6A C30U G39A A45G C46U C49G,≤ 0.5
18,U3C C55A A65U,≤ 0.5
19,U3C U32A G41A C46U,≤ 0.5
20,U3C C27G C33G A42G A45G,≤ 0.5
21,U3C U8G,0.581
22,U3C U59C A69C,1.02
23,U3C G9A G17A,0.798
24,U3C U19A C46A,0.716

row,Variant,yeast fitness
1,U3C C31U G52C,0.591
2,U3C C30A A69U,0.745
3,U3C G17A C29U C33U C60G,≤ 0.5
4,U3C G12A A37C A45U G48C,0.591
5,U3C C55G,0.619
6,U3G A14U G48C C49U C61A,≤ 0.5
7,U3C U8A U13C,≤ 0.5
8,U3C G9A C11U,0.808
9,U3C C31G G67U,≤ 0.5
10,U3C U28G G39C,≤ 0.5
11,U3C G6A G18C C30U C31U G48A C55G G67A,≤ 0.5
12,U3C C31U C61A,0.567
13,U3C C31U G48A,0.734
14,U3C C29G,0.679
15,U3C C29U,0.844
16,U3C U8C C11A C31A G68C,≤ 0.5
17,U3C C46A G58C,1.04
18,U3C G9C,0.712
19,U3C G9A,1.04
20,U3C U26G G63A,≤ 0.5
21,U3C U19A C22U G23A,≤ 0.5
22,U3C C34A A37C G39A A45G C62U,0.534
23,U3C U8G U28G C31A C61U,≤ 0.5
24,U3C U19C A40G C46A,0.74

row,Variant,yeast fitness
1,U3C U26C A42U,0.939
2,U3G A15U U35C,≤ 0.5
3,U3C G6C,0.753
4,U3C G6A,0.866
5,U3C G9A A15U C30A C34A A42G,≤ 0.5
6,U3C G12A A20C G23C G56C A65C G68A,≤ 0.5
7,U3C G48C G67C,≤ 0.5
8,U3C U26C G44C U54A A69C,≤ 0.5
9,U3G A14C,0.773
10,U3G A14U,0.629
11,U3C G25A,0.968
12,U3C C34A,0.665
13,U3C C34U,0.789
14,U3C G9C C11U C30G C55A A69C,≤ 0.5
15,U3C C46A G48A C66U,0.629
16,U3C G9A G68A,0.843
17,U3C U53C,0.78
18,U3C C30U C33G,≤ 0.5
19,U3C G18A U32G A43C G51A,0.626
20,U3C C34A G44A G52A C55U A70G,≤ 0.5
21,U3C C29U C60G,0.568
22,U3C C27G G48C,0.522
23,U3C C61G,0.604
24,U3C C61U,0.847

row,Variant,yeast fitness
1,U3C G12C A37U G51A C62U,0.607
2,U3C G39C A43G G44C A45U C49G G67C,≤ 0.5
3,U3C C31G U59A,≤ 0.5
4,U3C U54C C61G,0.577
5,U3C G12C A20G A43G C61U,≤ 0.5
6,U3C U13C U28G U54A C62A,≤ 0.5
7,U3C U13C C24U G52A,0.576
8,U3C U8A A15C C31G C49U A57U,0.609
9,U3C G12C A20U C22G G50A C61A,≤ 0.5
10,U3C C30G G52A A70U,0.641
11,U3C C30A C61U,0.678
12,U3C C27G C33G G51C C60U C61U,≤ 0.5
13,U3C G17C A40G U54C,0.59
14,U3C G9A G50A,0.838
15,U3C C33G C55U,≤ 0.5
16,U3C U26A C33U C49U,≤ 0.5
17,U3C U54C,0.873
18,U3C U54A,0.676
19,U3C U54G,0.536
20,U3C U13C C24U G52A G68A,≤ 0.5
21,U3C C60A,0.619
22,U3C C31G A57G,0.589
23,U3C G25C A37U G44A,0.705
24,U3G A14U C29U A37G G51A,≤ 0.5

row,Variant,yeast fitness
1,U3C G9C C11U C30G A43C,0.519
2,U3C G50A C61U,0.671
3,U3C C31U A43G A69U,0.733
4,U3C C46U U64C,0.802
5,U3C U16A C30U A40C,≤ 0.5
6,U3C U13C U16A C61A U64C,0.582
7,U3C G10C C27U,≤ 0.5
8,U3G A20C A21G,0.798
9,U3C G23A U35G A42G,≤ 0.5
10,U3C G23A,0.701
11,U3C C30G A43C C60G C66G A69G,≤ 0.5
12,U3C C49U A70C,0.751
13,U3C C60G G67C,≤ 0.5
14,U3C C30G A43C G67C,≤ 0.5
15,U3C G9A C30A G67U,≤ 0.5
16,U3C G23A C30U C33A G41C A42U,≤ 0.5
17,U3C G12A U28C A37C A45U G48C,≤ 0.5
18,U3C U16G U19A A43C A57U A69C,≤ 0.5
19,U3C C33G C60A C66G,≤ 0.5
20,U3C C31U C66U,0.898
21,U3C U28A C34U U47C C60U,≤ 0.5
22,U3C G9A A65G,0.888
23,U3C U7A G9C G17C G48A A69U,≤ 0.5
24,U3C G25C C34U G56A,≤ 0.5

row,Variant,yeast fitness
1,U3C C46G C62A,0.564
2,U3C G10C C22U C55G,≤ 0.5
3,U3C C27G,0.714
4,U3C G12A C29G C34U A36C C61A,0.587
5,U3G A15G A21U C24U G38A,0.571
6,U3C C62G,0.853
7,U3C U7G A14C C31A G50A G52C A65C,≤ 0.5
8,U3C U8C A57C,≤ 0.5
9,U3C U32C A42U,0.686
10,U3C C31U G67C,0.797
11,U3C U54A C62U,≤ 0.5
12,U3C G63A A70U,0.655
13,U3C U13C C31U,0.801
14,U3C C27G C33A G51A,≤ 0.5
15,U3C U13A A20C C30G C31A U54A C55U,0.521
16,U3C U47G U64A,≤ 0.5
17,U3C U19C C24A G58A,≤ 0.5
18,U3C C30U G38A G44C U54A,≤ 0.5
19,U3C G10A U54C G56C G58A,0.553
20,U3G A14C A20U,≤ 0.5
21,U3C C29G G38A A43G G50A,≤ 0.5
22,U3C G38C A65U C66U,0.555
23,U3C U13G A70G,0.698
24,U3G A15C C30G C33G A37C,0.795

row,Variant,yeast fitness
1,U3C G10A A40C C55G,≤ 0.5
2,U3C G50C,0.714
3,U3C U19A G52A U59C C66A G67A,≤ 0.5
4,U3C C62U U64A,≤ 0.5
5,U3C U32G A37G,≤ 0.5
6,U3C G39C G63A,0.533
7,U3C C30A G51A,0.602
8,U3C U16G C30U C33U U47C,≤ 0.5
9,U3C G23A C34U A40U A42U U64A,≤ 0.5
10,U3C G6C A14U G25A G38A U47A C60G A70G,0.51
11,U3C C29U A36U C66U G67A,≤ 0.5
12,U3C G23C C27G C61G,0.539
13,U3C C34A G44A G52A U53C C55U,0.527
14,U3C U13A A20C C30G C31A,≤ 0.5
15,U3C C31G G51C,0.55
16,U3C U47C,0.866
17,U3C U47G,0.7
18,U3C U47A,0.907
19,U3C G9A A14G C66U,≤ 0.5
20,U3C G12A A45U A69C,≤ 0.5
21,U3C C31U C62G,0.665
22,U3C G68C,0.845
23,U3C G68A,0.866
